The results in this text go back to ChEMBL document CHEMBL3992568, “Discovery of Antimalarial Azetidine-2-carbonitriles That Inhibit P. falciparum Dihydroorotate Dehydrogenase” (ACS Med Chem Lett, 2017).

A short description of data set [1]: Initial concentration in CD-1 mouse at 1 mg/kg, iv or 5 mg/kg, po administered as single dose. Format: ADME, organism-based. The conditions noted are these: in vivo. The method, boiled down: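 Female CD-1 mice, single dose. Oral formulation: 70% PEG300/30% (5% dextrose in water) at 0.5 mg/mL. Intravenous formulation: 5% DMSO/10% cremophor/85% water at 0.25 mg/mL. Parameters from non-compartmental analysis.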

In a further data set the test system is Mus musculus. Kind of data set: Dose normalized AUC (0 to infinity) in CD-1 mouse at 5 mg/kg, po administered as single dose. Type of data set: ADME, organism-based. The conditions noted are these: in vivo.

The structures appear in SMILES notation.

`CCCNC(=O)N1[C@H](C#N)[C@H](c2ccc(-c3ccc(C(F)(F)F)c(C(F)(F)F)c3)cc2)[C@H]1CO` returned a C0 in data set [1] of 4.9 µM. This compound gave an AUC/dose in the data set on Mus musculus above 54.3 µM·h.
